In ChEMBL document CHEMBL1149845, “Synthesis, cytotoxic activities and structure-activity relationships of topoisomerase I inhibitors: indolizinoquinoline-5,12-dione derivatives” (Bioorg Med Chem, 2008):

Legend:
[1] = Cytotoxicity against human GLC82 cells after 2 days by MTT assay; type: functional, cell-based; conditions: GLC82, 48 h
Method in brief: (§1)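 Cells grown in RPMI-1640 with 10% FBS, penicillin 100 U/mL and streptomycin 100 µg/mL at 37 °C, 5% CO2, passage 3–6. Exponential-phase cells seeded at 5 × 10⁴–1 × 10⁵ cells/ml, grown overnight, then exposed for 2 days to compounds predissolved in DMSO at selected concentrations. Viability read by MTT.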

[2] = system: HL-60; test: Cytotoxicity against human HL60 cells after 2 days by MTT assay; type: functional, cell-based; conditions: HL-60, 48 h; method in brief: as §1
[3] = system: MCF7; test: Cytotoxicity against human MCF7 cells after 2 days by MTT assay; type: functional, cell-based; conditions: MCF7, 48 h; method in brief: as §1
[4] = system: NCI-H460; test: Cytotoxicity against human NCI-H460 cells after 2 days by MTT assay; type: functional, cell-based; conditions: NCI-H460, 48 h; method in brief: as §1
[5] = species on record: Bos taurus; test: Inhibition of calf thymus topoisomerase 1-mediated supercoiled plasmid DNA relaxation at 125 uM
[6] = species on record: Bos taurus; test: Inhibition of calf thymus topoisomerase 1-mediated supercoiled plasmid DNA relaxation at 0.2 uM
Method in brief: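 Calf thymus TOP1 relaxation of 0.5 µg pBR322 in 20 µL buffer (20 mM Tris pH 7.5, 0.1 mM EDTA, 10 mM MgCl2, 50 µg/mL acetylated BSA, 100 mM KCl), compound from DMSO. Started by adding DNA, 30 min at 37 °C, stopped with loading buffer. 1% agarose gel in Tris-borate/EDTA at 5 V/cm, ethidium bromide stain. Supercoiled DNA quantified densitometrically.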

Structure (SMILES)	IC50 [1] [µM]	IC50 [2] [µM]	IC50 [3] [µM]	IC50 [4] [µM]	inhibition [5] [%]	inhibition [6] [%]
CCOC(=O)c1c2c(n3cccc(C)c13)C(=O)c1ncccc1C2=O	1.83	0.22	14.5			
CCOC(=O)c1c2c(n3cccc(N)c13)C(=O)c1cccnc1C2=O	23.5	> 25	> 25	19		
CCOC(=O)c1c2c(n3ccccc13)C(=O)c1ncccc1C2=O	< 0.25	0.88	0.96	< 0.25		
CC(=O)c1c2c(n3cccc(Cl)c13)C(=O)c1ncccc1C2=O	6.85	0.19	7.83	0.23		
CC(=O)c1c2c(n3cccc(Br)c13)C(=O)c1ncccc1C2=O	2.01	0.21	11.7	2.15		
O=C1c2cc3ccccn3c2C(=O)c2cccnc21	16.7	14.7	20.2	12.3		
CC(=O)c1c2c(n3ccccc13)C(=O)c1ncccc1C2=O	< 0.25	0.86	7.92	< 0.25		
CCOC(=O)c1c2c(n3cccc(N)c13)C(=O)c1ncccc1C2=O	23.4	16.4	20.9	17.6		
O=C1c2cccnc2C(=O)c2c1cc1ccccn21	11.5	17	> 25	15.6		
CCOC(=O)c1c2c(n3cccc(O)c13)C(=O)c1cccnc1C2=O	23.8	> 25	> 25	23.3		
CC(=O)c1c2c(n3cccc(N)c13)C(=O)c1ncccc1C2=O	12.2	22.3	> 25	> 25		
CC(=O)c1c2c(n3cccc(N)c13)C(=O)c1cccnc1C2=O	10.3	15.8	> 25	10.3		
CC[C@@]1(O)C(=O)OCc2c1cc1n(c2=O)Cc2cc3ccccc3nc2-1					81.3	
CCOC(=O)c1c2c(n3cccc(C)c13)C(=O)c1cccnc1C2=O	9.27	11.7	> 25			
CCOC(=O)c1c2c(n3cccc(F)c13)C(=O)c1ncccc1C2=O	< 0.25	1.37	7.01	< 0.25		
CCOC(=O)c1c2c(n3cccc(Cl)c13)C(=O)c1ncccc1C2=O	< 0.25	6.52	7.37	2.1	100	5.8

Structure (SMILES)	IC50 [1] [µM]	IC50 [2] [µM]	IC50 [3] [µM]	IC50 [4] [µM]	inhibition [5] [%]	inhibition [6] [%]
Cc1c2c(n3ccccc13)C(=O)c1ncccc1C2=O	14.2	12.5	> 25	12.2		
CC(=O)c1c2c(n3ccccc13)C(=O)c1cccnc1C2=O	1.9	14.7	12.7	1.4		
CCOC(=O)c1c2c(n3cccc(Br)c13)C(=O)c1cccnc1C2=O	1.1	11.5	20.8	2.4		
CCOC(=O)c1c2c(n3cccc(Cl)c13)C(=O)c1cccnc1C2=O	9.73	15.4	19.9	2.2		
CC(=O)c1c2c(n3cccc(Cl)c13)C(=O)c1cccnc1C2=O	16.1	2.2	16.1	1.5		
CC(=O)c1c2c(n3cccc(F)c13)C(=O)c1cccnc1C2=O	12.7	1.39	9.28	6.75		
CCOC(=O)c1c2c(n3cccc(O)c13)C(=O)c1ncccc1C2=O	7.2	> 25	> 25	> 25		
CCOC(=O)c1c2c(n3cccc(Br)c13)C(=O)c1ncccc1C2=O	< 0.25	9.32	10.3	2		
CCOC(=O)c1c2c(n3cccc(F)c13)C(=O)c1cccnc1C2=O	1.7	5.51	6.2	1.2		
Cc1c2c(n3ccccc13)C(=O)c1cccnc1C2=O	21.5	> 25	> 25	> 25		
CCOC(=O)c1c2c(n3ccccc13)C(=O)c1ccccc1C2=O	> 25	> 25	> 25			
CC(=O)c1c2c(n3cccc(F)c13)C(=O)c1ncccc1C2=O	5.26	0.17	2.31	< 0.25		
CC(=O)c1c2c(n3cccc(O)c13)C(=O)c1ncccc1C2=O	19.5	> 25	17.6	24.9		
CC(=O)c1c2c(n3cccc(Br)c13)C(=O)c1cccnc1C2=O	4.68	1.56	12.4	0.2		
CCOC(=O)c1c2c(n3ccccc13)C(=O)c1cccnc1C2=O	2.4	14.5	6.38	1.9		
CC(=O)c1c2c(n3cccc(O)c13)C(=O)c1cccnc1C2=O	16.3	> 25		> 25		
